In ChEMBL document CHEMBL1131058, “Studies on quinazolines and 1,2,4-benzothiadiazine 1,1-dioxides. 8.1, 2 synthesis and pharmacological evaluation of tricyclic fused quinazolines and 1,2,4-benzothiadiazine 1,1-dioxides as potential alpha1-adrenoceptor antagonists” (J Med Chem, 1998):

Columns and labels:
[1] = biological target: T1, Adrenergic receptor alpha-1 (Rattus norvegicus, UniProt P15823+P23944+P43140); assay: Binding affinity towards Alpha-1 adrenergic receptor measured by displacement of [3H]prazosin from rat brain cortex membranes; assay type: cell membranes, Membrane
T1 sequence (P15823 whole entry): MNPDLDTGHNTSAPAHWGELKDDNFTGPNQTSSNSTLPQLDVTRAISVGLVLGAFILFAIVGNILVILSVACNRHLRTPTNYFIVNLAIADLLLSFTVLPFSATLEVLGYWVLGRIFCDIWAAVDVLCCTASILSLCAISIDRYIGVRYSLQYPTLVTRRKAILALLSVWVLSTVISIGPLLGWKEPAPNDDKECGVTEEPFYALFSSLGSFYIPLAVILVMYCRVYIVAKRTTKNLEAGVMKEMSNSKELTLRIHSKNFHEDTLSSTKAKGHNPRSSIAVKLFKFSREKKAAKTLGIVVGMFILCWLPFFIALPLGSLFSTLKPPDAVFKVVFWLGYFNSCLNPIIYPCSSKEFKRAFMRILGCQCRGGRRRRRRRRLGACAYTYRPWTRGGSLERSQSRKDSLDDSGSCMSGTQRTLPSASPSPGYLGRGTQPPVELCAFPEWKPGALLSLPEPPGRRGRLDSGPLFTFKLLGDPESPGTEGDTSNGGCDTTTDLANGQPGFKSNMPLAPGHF
T1 sequence (P23944 whole entry): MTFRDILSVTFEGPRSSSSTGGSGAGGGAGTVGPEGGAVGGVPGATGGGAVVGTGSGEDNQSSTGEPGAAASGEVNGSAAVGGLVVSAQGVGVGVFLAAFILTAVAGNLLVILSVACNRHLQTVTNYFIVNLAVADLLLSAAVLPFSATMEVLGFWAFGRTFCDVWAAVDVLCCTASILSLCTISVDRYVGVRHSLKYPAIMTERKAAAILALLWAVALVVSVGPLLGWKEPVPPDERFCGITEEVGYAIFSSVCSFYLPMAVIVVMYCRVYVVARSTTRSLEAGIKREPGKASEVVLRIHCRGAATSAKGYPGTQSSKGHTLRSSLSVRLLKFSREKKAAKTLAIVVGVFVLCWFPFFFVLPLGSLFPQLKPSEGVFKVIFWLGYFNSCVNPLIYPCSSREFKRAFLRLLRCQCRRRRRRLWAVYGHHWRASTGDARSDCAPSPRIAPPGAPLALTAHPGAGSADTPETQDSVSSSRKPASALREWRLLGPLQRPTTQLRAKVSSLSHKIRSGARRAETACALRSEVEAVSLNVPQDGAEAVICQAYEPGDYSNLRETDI
T1 sequence (P43140 whole entry): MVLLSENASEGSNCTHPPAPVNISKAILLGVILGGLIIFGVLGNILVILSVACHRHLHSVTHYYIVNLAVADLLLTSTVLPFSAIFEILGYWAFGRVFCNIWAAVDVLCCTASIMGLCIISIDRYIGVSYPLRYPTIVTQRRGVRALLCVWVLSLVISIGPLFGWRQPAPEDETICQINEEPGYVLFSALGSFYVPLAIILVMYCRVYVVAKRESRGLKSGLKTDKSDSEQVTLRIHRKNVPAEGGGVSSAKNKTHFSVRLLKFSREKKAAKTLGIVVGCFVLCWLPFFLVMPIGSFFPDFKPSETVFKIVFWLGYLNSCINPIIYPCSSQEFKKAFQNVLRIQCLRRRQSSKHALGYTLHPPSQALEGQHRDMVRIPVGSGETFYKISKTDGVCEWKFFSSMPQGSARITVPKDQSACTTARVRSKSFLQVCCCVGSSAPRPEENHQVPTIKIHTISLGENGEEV
How it was run: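 Triplicate competition binding against 0.2-0.25 nM [³H]prazosin in Tris buffer pH 7.4, 30 min at room temperature. Competitor range 0.1-200 nM. Nonspecific binding defined with 10 µM phentolamine. Reaction stopped by GF/B filtration with two cold Tris washes. Membrane protein 300-400 µg per assay. Ki calculated from the data; mean ± SEM of 3-6 experiments.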

[2] = biological target: T2, Adrenergic receptor alpha-2 (Rattus norvegicus, UniProt P22086+P19328+P22909); assay: Displacement of clonidine from Alpha-2 adrenergic receptor in rat brain cortex; assay type: tissue-based
T2 sequence (P22086 whole entry): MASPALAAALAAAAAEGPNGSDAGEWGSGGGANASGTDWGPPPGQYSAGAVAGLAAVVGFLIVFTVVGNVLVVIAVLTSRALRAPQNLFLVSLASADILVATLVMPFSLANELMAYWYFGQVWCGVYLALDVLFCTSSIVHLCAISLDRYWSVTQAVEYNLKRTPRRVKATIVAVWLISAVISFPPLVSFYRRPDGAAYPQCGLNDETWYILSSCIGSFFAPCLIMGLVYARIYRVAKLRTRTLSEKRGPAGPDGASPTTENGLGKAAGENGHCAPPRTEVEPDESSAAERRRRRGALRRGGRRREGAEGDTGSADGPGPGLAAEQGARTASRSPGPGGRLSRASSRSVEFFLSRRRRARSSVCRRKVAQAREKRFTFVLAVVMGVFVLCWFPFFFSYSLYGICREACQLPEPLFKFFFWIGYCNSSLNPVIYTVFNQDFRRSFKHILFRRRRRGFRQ
T2 sequence (P19328 whole entry): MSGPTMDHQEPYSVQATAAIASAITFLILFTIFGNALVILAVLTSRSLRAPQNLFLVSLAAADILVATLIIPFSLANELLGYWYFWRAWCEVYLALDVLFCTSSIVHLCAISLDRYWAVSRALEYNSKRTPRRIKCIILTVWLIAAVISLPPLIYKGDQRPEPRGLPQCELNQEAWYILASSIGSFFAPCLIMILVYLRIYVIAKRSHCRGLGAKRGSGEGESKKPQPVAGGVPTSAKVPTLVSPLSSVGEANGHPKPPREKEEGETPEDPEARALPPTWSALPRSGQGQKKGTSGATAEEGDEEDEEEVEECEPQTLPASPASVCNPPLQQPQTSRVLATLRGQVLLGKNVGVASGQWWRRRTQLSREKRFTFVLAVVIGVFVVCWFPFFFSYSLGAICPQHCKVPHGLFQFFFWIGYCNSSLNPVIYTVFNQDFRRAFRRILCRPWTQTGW
T2 sequence (P22909 whole entry): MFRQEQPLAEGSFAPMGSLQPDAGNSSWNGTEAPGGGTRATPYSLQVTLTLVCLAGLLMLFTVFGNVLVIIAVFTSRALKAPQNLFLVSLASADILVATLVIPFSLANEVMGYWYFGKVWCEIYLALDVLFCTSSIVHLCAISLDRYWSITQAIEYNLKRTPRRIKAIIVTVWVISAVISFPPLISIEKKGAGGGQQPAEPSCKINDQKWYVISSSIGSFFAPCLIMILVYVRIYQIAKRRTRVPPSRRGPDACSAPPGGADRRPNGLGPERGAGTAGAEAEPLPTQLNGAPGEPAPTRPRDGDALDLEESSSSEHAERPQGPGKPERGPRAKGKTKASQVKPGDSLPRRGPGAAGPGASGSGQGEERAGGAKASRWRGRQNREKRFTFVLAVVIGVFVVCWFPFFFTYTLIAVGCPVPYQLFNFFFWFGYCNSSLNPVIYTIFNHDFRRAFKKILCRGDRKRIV
How it was run: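 α2 competition binding run in triplicate with 1 nM [³H]clonidine plus 10 mM MgCl₂ in Tris pH 7.4, 30 min at room temperature. Test compounds at 1-100 µM. Nonspecific binding defined with 10 µM clonidine. Membranes collected on GF/B filters and washed twice with cold Tris. Protein 300-400 µg per assay. Ki given as mean ± SEM of 3-6 experiments.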

[3] = Selectivity ratio for binding affinity towards alpha2 and alpha-1 adrenoceptors
How it was run: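 Ratio of α2 Ki ([³H]clonidine binding) to α1 Ki ([³H]prazosin binding), both measured in rat cortical membrane competition assays.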

Q: With Cn1c(=O)n2c(CN3CCN(c4ccccc4Cl)CC3)cnc2c2ccccc21 as the compound, how does the Ki [1] read?
A: Its Ki is 0.00428 µM.

Q: What about the Ki [2] of the same compound?
A: Its Ki is 0.525 µM.

Q: And the Ratio [3]?
A: Its Ratio is 123.

Q: With COc1ccccc1N1CCN(Cc2cn3c(=O)n(C)c4ccccc4c3n2)CC1 as the compound, how does the Ki [1] read?
A: Its Ki is 0.0065 µM.

Q: What about the Ki [2] of the same compound?
A: Its Ki is 3.25 µM.

Q: What about the Ratio [3] of the same compound?
A: The Ratio was 499.

Q: For COc1ccccc1N1CCN(CC2CN=C3Nc4ccccc4C(=O)N32)CC1 (stereo not given), which Ki [1] is on record?
A: Its Ki is 0.186 µM.

Q: For COc1ccccc1N1CCN(Cc2c(Br)nc3c4ccccc4n(C)c(=O)n23)CC1, which Ki [1] is on record?
A: Its Ki is > 10 µM.

Q: For O=c1c2ccccc2nc2scc(CN3CCN(c4ccccc4Cl)CC3)n12, which Ki [1] is on record?
A: Its Ki is > 10 µM.

Q: For Cn1c(=O)n2cc(CN3CCN(c4ccccc4Cl)CC3)nc2c2ccccc21, which Ki [1] is on record?
A: The Ki was 0.0141 µM.

Q: And the Ki [2]?
A: The Ki was 0.513 µM.

Q: What about the Ratio [3] of the same compound?
A: Its Ratio is 36.

Q: For Cn1c(=O)n2c(Br)c(CN3CCN(c4ccccc4Cl)CC3)nc2c2ccccc21, which Ki [1] is on record?
A: Its Ki is > 10 µM.

Q: Which Ki [1] does the source give for Cn1c(=O)n2c(CN3CCN(c4ccccc4Cl)CC3)c(Br)nc2c2ccccc21 here?
A: Its Ki is > 10 µM.

Q: For COc1ccccc1N1CCN(Cc2cnc3c4ccccc4n(C)c(=O)n23)CC1, which Ki [1] is on record?
A: Its Ki is 0.0061 µM.

Q: And the Ki [2]?
A: The Ki was 3.09 µM.

Q: What about the Ratio [3] of the same compound?
A: The Ratio was 506.

Q: For Oc1nc2ccccc2c2nc(Br)c(CN3CCN(c4ccccc4Cl)CC3)n12, which Ki [1] is on record?
A: The Ki was > 10 µM.

Q: For Oc1nc2ccccc2c2nc(CN3CCN(c4ccccc4Cl)CC3)c(Br)n12, which Ki [1] is on record?
A: Its Ki is > 10 µM.

Q: For COc1ccccc1N1CCN(Cc2c(Br)nc3c4ccccc4nc(O)n23)CC1, which Ki [1] is on record?
A: Its Ki is > 10 µM.

Q: With COc1ccccc1N1CCN(Cc2csc3nc4ccccc4c(=O)n23)CC1 as the compound, how does the Ki [1] read?
A: Its Ki is > 10 µM.

Q: With O=S1(=O)c2ccccc2NC2=NCC(CN3CCN(c4ccccc4Cl)CC3)N21 (stereo not given) as the compound, how does the Ki [1] read?
A: The Ki was 0.0118 µM.

Q: What about the Ki [2] of the same compound?
A: The Ki was 2.29 µM.

Q: And the Ratio [3]?
A: The Ratio was 194.

Q: For COc1ccccc1N1CCN(CC2CSc3nc4ccccc4c(=O)n32)CC1 (stereo not given), which Ki [1] is on record?
A: Its Ki is > 10 µM.

Q: Which Ki [1] does the source give for COc1ccccc1N1CCN(CC2CN=C3Nc4ccccc4S(=O)(=O)N32)CC1 (stereo not given) here?
A: The Ki was 0.00495 µM.

Q: What about the Ki [2] of the same compound?
A: Its Ki is 0.46 µM.

Q: And the Ratio [3]?
A: Its Ratio is 93.

Q: Which Ki [1] does the source give for O=c1c2ccccc2nc2sc(Br)c(CN3CCN(c4ccccc4Cl)CC3)n12 here?
A: Its Ki is > 10 µM.

Q: Which Ki [1] does the source give for COc1ccccc1N1CCN(Cc2nc3c4ccccc4nc(O)n3c2Br)CC1 here?
A: Its Ki is > 10 µM.

Q: Which Ki [1] does the source give for COc1ccccc1N1CCN(Cc2nc3c4ccccc4n(C)c(=O)n3c2Br)CC1 here?
A: Its Ki is > 10 µM.

Q: For COc1ccccc1N1CCN(Cc2c(Br)sc3nc4ccccc4c(=O)n23)CC1, which Ki [1] is on record?
A: Its Ki is > 10 µM.

Q: What does the source list for Oc1nc2ccccc2c2nc(CN3CCN(c4ccccc4Cl)CC3)cn12?
A: Ki [1]: 0.00929 µM; Ki [2]: 4.51 µM; Ratio [3]: 486
